# Experimental data: ChEMBL document CHEMBL4359870, “Identification of a new family of pyrazolo[3,4-d]pyrimidine derivatives as multitarget Fyn-Blk-Lyn inhibitors active on B- and T-lymphoma cell lines” (Eur J Med Chem, 2019)
# pIC50, pKi: −log10 of the molar value. Active and inactive are the calls of the source. The rule behind the calls is not given here.
# Assays:
# Farage = test: Antiproliferative activity against human Farage cells assessed as reduction in cell viability after 72 hrs by MTT assay
# HH = test: Antiproliferative activity against human HH cells assessed as reduction in cell viability after 72 hrs by MTT assay
# SU-DHL-8 [1] = test: Antiproliferative activity against human SUDHL8 cells assessed as reduction in cell viability after 72 hrs by MTT assay; conditions: SU-DHL-8, 72 h
# H9 = test: Antiproliferative activity against human H9 cells assessed as reduction in cell viability after 72 hrs by MTT assay; conditions: H9, 72 h
# FEPD [2] = test: Antiproliferative activity against human FEPD cells assessed as reduction in cell viability after 72 hrs by MTT assay
# DOHH-2 = test: Antiproliferative activity against human DOHH2 cells assessed as reduction in cell viability after 72 hrs by MTT assay; conditions: DOHH-2, 72 h
# HuT78 [3] = test: Antiproliferative activity against human HUT78 cells assessed as reduction in cell viability after 72 hrs by MTT assay; conditions: HuT78, 72 h
# SU-DHL-6 = test: Antiproliferative activity against human SUDHL6 cells assessed as reduction in cell viability after 72 hrs by MTT assay; conditions: SU-DHL-6, 72 h
# [4] = Aqueous solubility of compound at 1 mg after 24 hrs by LC-MS/MS analysis; format: physicochemical; conditions: water
# Method in brief: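 Solid compound (1 mg) shaken in 1 mL water at 20 °C for 24 h, then filtered through 0.45 µm nylon. Dissolved concentration measured by LC-MS-MS against a methanol calibration curve, in triplicate. Mean of at least three experiments.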
# [5] = Apparent permeability of compound at 500 uM after 5 hrs by UV/LC-MS analysis based GI-PAMPA assay; format: ADME
# Method in brief: (§1)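 GI-PAMPA run with donor compound at 500 µM final, diluted from 1 mM DMSO into pH 7.4 25.0 mM phosphate buffer. Filter coated with 1% (w/v) phosphatidylcholine in dodecane. Acceptor was 50% v/v DMSO/phosphate buffer. Incubated 5 h at r.t. with gentle shaking. Donor and acceptor wells quantified by UV/LC-MS peak area. Papp and membrane retention calculated by equation, in triplicate.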
# [6] = target: Tyrosine-protein kinase Fyn (Homo sapiens, UniProt P06241); test: Inhibition of recombinant full length N-terminal His6 tagged human FYN expressed in baculovirus infected sf21 cells using KVEKIGEGTYGVVYK as substrate in presence of [gamma33P]ATP by scintillation counting method
# Method in brief: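 Fyn radiometric assay with 250 µM Src-peptide, 100 µM ATP plus γ-33P ATP, 0.00087% NP-40, 10-50 ng enzyme, 10% DMSO, 30 °C for 10 min. ID50 taken from velocity fits. Ki derived assuming ATP-competitive binding, with ATP Km 102 µM.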
# [7] = Metabolic stability in human liver microsomes assessed as compound remaining at 50 uM after 1 hr by UV/LC-MS analysis relative to control; format: ADME, Microsome; conditions: read-out: Stability
# Method in brief: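 Human liver microsomes at 0.2 mg/mL with NADPH regenerating system, compound at 50 µM in pH 7.4 25 mM phosphate buffer, 37 °C for 1 h. Quenched with acetonitrile, then supernatant dried and taken up in methanol. Unmetabolized percentage measured by UV/LC-MS. Mean of at least three experiments.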
# [8] = Membrane retention of compound at 500 uM after 5 hrs by UV/LC-MS analysis based GI-PAMPA assay relative to control; format: ADME; method in brief: as §1
# [9] = target: Tyrosine-protein kinase Lyn (Homo sapiens, UniProt P07948); test: Inhibition of LYN (unknown origin) using KVEKIGEGTYGVVYK as substrate in presence of [gamma33P]ATP as substrate in presence of [gamma33P]ATP by scintillation counting method
# Method in brief: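 Lyn radiometric assay with 200 µM Src-peptide, 40 µM ATP plus γ-33P ATP, 0.0013% NP-40, 10-50 ng enzyme, 10% DMSO, 30 °C for 10 min. ID50 taken from velocity fits. Ki derived assuming ATP-competitive binding, with ATP Km 39.9 µM.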
# [10] = target: Tyrosine-protein kinase Blk (Homo sapiens, UniProt P51451); test: Inhibition of BLK (unknown origin) using KVEKIGEGTYGVVYK as substrate in presence of [gamma33P]ATP as substrate in presence of [gamma33P]ATP by scintillation counting method
# FEPD [11] = test: Induction of cell cycle arrest in human FEPD cells assessed as accumulation at sub-G0 phase at 5 to 10 uM after 72 hrs by 7AAD staining based assay; format: functional
# SU-DHL-8 [12] = test: Induction of cell cycle arrest in human SUDHL8 cells assessed as accumulation at sub-G0 phase at 5 to 10 uM after 72 hrs by 7AAD staining based assay; format: functional
# HuT78 [13] = test: Induction of cell cycle arrest in human HUT78 cells assessed as accumulation at sub-G0 phase at 5 to 10 uM after 72 hrs by 7AAD staining based assay; format: functional
# Tyrosine-protein kinase Fyn, sequence (P06241 whole entry): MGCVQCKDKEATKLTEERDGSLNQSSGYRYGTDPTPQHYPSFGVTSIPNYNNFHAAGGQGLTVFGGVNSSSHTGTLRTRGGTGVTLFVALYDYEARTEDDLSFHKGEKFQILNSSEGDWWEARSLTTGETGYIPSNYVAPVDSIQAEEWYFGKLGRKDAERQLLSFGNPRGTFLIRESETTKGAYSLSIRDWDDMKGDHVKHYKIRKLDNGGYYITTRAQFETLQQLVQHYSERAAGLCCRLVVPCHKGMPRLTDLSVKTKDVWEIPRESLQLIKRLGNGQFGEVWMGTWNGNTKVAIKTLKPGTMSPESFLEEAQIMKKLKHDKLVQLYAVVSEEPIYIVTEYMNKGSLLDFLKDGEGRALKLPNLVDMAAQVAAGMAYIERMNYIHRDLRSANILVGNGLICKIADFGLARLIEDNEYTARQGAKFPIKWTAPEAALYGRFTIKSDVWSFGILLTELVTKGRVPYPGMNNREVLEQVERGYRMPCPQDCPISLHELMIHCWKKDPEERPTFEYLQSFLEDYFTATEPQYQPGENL
# Tyrosine-protein kinase Lyn, sequence (P07948 whole entry): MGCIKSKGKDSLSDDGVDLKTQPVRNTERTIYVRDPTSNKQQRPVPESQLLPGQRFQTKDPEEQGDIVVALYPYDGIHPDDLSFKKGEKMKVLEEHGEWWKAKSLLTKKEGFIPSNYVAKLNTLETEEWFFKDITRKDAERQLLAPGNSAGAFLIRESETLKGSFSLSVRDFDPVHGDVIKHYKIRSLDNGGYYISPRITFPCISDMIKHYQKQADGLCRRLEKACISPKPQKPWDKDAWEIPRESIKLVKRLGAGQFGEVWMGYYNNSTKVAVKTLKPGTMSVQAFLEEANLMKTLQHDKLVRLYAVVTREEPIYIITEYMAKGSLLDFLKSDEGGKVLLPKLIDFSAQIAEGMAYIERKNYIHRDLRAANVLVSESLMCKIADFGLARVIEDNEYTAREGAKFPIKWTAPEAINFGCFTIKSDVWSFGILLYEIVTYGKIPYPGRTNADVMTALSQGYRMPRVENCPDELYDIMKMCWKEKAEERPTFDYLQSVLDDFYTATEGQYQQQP
# Tyrosine-protein kinase Blk, sequence (P51451 whole entry): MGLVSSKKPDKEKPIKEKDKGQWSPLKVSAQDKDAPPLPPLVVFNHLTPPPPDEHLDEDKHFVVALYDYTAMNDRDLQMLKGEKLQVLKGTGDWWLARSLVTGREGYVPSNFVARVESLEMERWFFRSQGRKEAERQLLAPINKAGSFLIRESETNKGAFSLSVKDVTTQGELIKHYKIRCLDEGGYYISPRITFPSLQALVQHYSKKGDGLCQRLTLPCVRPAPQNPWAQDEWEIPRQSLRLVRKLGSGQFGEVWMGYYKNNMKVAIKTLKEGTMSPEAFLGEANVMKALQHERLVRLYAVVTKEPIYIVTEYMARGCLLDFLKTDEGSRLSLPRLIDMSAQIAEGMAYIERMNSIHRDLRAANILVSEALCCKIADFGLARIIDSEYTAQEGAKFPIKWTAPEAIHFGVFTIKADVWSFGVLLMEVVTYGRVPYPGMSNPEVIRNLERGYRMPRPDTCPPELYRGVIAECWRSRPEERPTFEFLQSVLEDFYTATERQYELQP
Compound,pIC50 (Farage),pIC50 (HH),pIC50 (SU-DHL-8 [1]),pIC50 (H9),pIC50 (FEPD [2]),pIC50 (DOHH-2),pIC50 (HuT78 [3]),pIC50 (SU-DHL-6),solubility at 24 h [4] [µg/mL],"Papp at 5 h, 500 µM [5] [×10⁻⁶ cm/s]",pKi [6],"remaining at 1 h, 50 µM [7] [%]",R% [8] [%],pKi [9],pKi [10],Activity (FEPD [11]),Activity (SU-DHL-8 [12]),Activity (HuT78 [13])
Nc1ncnc2c1c(-c1ccc(I)cc1)nn2CC(Cl)c1ccccc1 (racemic),4.90,5.28,4.94,4.94,4.69,5.43,4.92,4.88,,,,,,,,,,
CC(Cn1nc(-c2ccc([N+](=O)[O-])cc2)c2c(N)ncnc21)c1ccccc1 (racemic),< 4.00,< 4.00,< 4.00,< 4.00,< 4.00,< 4.00,< 4.00,< 4.00,,,,,,,,,,
Nc1ncnc2c1c(-c1ccc(Br)cc1)nn2CC(Cl)c1ccccc1 (racemic),4.87,4.91,4.93,4.66,4.66,4.96,4.68,4.34,,,,,,,,,,
Cc1ccc(-c2nn(CC(Cl)c3ccccc3)c3ncnc(N)c23)cc1 (stereo not drawn),4.72,4.83,4.92,< 4.00,< 4.00,4.93,4.95,4.63,,,,,,,,,,
Nc1ncnc2c1c(-c1ccc(Cl)cc1)nn2CC(Cl)c1ccccc1 (stereo not drawn),4.83,4.86,5.05,4.87,4.80,4.94,< 4.00,4.67,0.01,9.95,6.80,85.2,70.4,6.72,6.72,,,
Nc1ncnc2c1c(-c1ccc(Cl)cc1)nn2CCc1ccccc1,4.73,4.74,4.44,< 4.00,4.51,4.93,< 4.00,< 4.00,,,,,,,,,,
CC(Cn1nc(-c2ccc(F)cc2)c2c(N)ncnc21)c1ccccc1 (racemic),4.64,4.93,4.92,4.73,< 4.00,4.67,< 4.00,4.64,,,,,,,,,,
Cc1ccc(-c2nn(CCc3ccccc3)c3ncnc(N)c23)cc1,4.80,4.76,4.43,< 4.00,4.67,5.01,< 4.00,< 4.00,,,,,,,,,,
Nc1ncnc2c1c(-c1cccc(Cl)c1)nn2CC(Cl)c1ccccc1 (racemic),4.51,4.37,4.86,4.66,4.60,4.56,< 4.00,< 4.00,,,,,,,,,,
Nc1ncnc2c1c(-c1ccc(CO)cc1)nn2CC(O)c1ccccc1 (racemic),4.57,4.76,4.57,4.65,4.58,4.92,< 4.00,4.47,,,,,,,,,,
CCCc1ccc(-c2nn(CC(Cl)c3ccccc3)c3ncnc(N)c23)cc1 (racemic),4.53,4.31,5.17,5.32,4.54,5.36,5.00,4.51,,,,,,,,,,
CCc1ccc(-c2nn(CC(Cl)c3ccccc3)c3ncnc(N)c23)cc1 (racemic),4.64,4.68,4.76,4.62,4.67,4.67,4.24,4.53,,,,,,,,,,
Nc1ncnc2c1c(-c1ccccc1Cl)nn2CC(Cl)c1ccccc1 (racemic),4.29,< 4.00,4.74,4.41,4.41,4.58,< 4.00,< 4.00,,,,,,,,,,
Nc1ncnc2c1c(-c1ccc(CO)cc1)nn2CC(Cl)c1ccccc1 (racemic),5.15,5.62,5.21,5.47,4.96,5.61,5.35,5.03,0.09,10.8,6.92,85,15.2,6.72,,Active,Active,Active
